# Measurements pooled from the literature.
# Compare with care: the assays were run in different laboratories.
# Target: Mitogen-activated protein kinase 12 (MAPK12, Homo sapiens, UniProt P53778)
# Sequence (P53778 1-367, as in one of the studies): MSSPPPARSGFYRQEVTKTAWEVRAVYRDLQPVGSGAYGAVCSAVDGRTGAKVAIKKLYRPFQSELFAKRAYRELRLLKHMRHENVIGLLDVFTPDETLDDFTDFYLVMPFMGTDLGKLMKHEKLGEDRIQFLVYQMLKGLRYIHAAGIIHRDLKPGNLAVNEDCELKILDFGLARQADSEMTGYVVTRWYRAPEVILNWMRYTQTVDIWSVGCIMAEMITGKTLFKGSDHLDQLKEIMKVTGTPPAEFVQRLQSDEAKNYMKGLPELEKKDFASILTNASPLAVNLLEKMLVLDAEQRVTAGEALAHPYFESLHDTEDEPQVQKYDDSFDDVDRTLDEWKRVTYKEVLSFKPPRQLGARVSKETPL
Structure (SMILES),assay,conditions,quantity,result
FC(F)c1nc2ccccc2n1-c1nc(N2CCOCC2)nc(N2CCOCC2)n1,"enzyme activity, inhibitor",10 µM,remaining activity,92%
CCN(CC)CCNC(=O)c1c(C)[nH]c(/C=C2\C(=O)Nc3ccc(F)cc32)c1C,"enzyme activity, inhibitor",0.3 µM,inhibition,-10%
Cc1nccc(COC(=O)N2C[C@@H]3[C@@H](CNC(=O)c4ccc5[nH]nnc5c4)[C@@H]3C2)n1,"cell-free assay, competition with immobilised ligand",1 µM,remaining binding,79%
Nc1ncnc2occ(-c3ccc(NC(=O)Nc4cc(C(F)(F)F)ccc4F)cc3)c12,"cell-free assay, inhibitor",20 µM,remaining signal,0.5%
CC(C)(C)C(=O)c1sc(NC2CCCCC2)nc1N,"enzyme activity, inhibitor",10 µM,remaining activity,89%
COc1cc2ncnc(Nc3ccc(Oc4ccccc4)cc3C)c2cc1OC,"enzyme activity, inhibitor",1 µM,inhibition,4%
COc1cc(/C=C/C(=O)CC(=O)/C=C/c2ccc(O)c(OC)c2)ccc1O,"enzyme activity, inhibitor",1 µM,activity vs control,101%
CNC(=O)Nc1ccc2c(c1)CC[C@@]21OC(=O)N(CC(=O)N(Cc2ccc(F)cc2)[C@@H](C)C(F)(F)F)C1=O,"cell-free assay, competition with immobilised ligand",1 µM,remaining binding,63%
COc1cc(Cl)c(C(=O)N[C@@H](CN[C@H]2CC[C@@H](N)CC2)Cc2ccc(C#N)cc2)cc1-c1ccc(CN[C@H](C)c2ccc(C)cc2)o1,"enzyme activity, inhibitor",1 µM,remaining activity,109%
Cc1cc(NC(=O)c2cccc3cc(-c4cccc5[nH]nc(N)c45)ccc23)ccc1F,"enzyme activity, inhibitor",0.1 µM,activity vs control,83%
Oc1ccc(-c2nc(-c3ccncc3)c(-c3ccc(F)cc3)[nH]2)cc1,cell-free assay,0.5 µM,remaining signal,102%
COc1cc(Nc2cnc(C#N)c(O[C@H](C)CN(C)C)n2)ncc1-c1cnn(C)c1,"enzyme activity, inhibitor, radiometric",1 µM,remaining activity,89%
Cc1ccc(Nc2nccc(N(C)c3ccc4c(C)n(C)nc4c3)n2)cc1S(N)(=O)=O,"enzyme activity, inhibitor",10 µM,inhibition,-5%
Cc1ccc(NC(=O)c2ccc(C)c(C(F)(F)F)c2)cc1C#Cc1nn(C2CCC(O)CC2)c2ncnc(N)c12 (stereo not shown),cell-free assay,10 µM,remaining signal,68%
Cc1ccc(C(=O)Nc2ccc(CN3CCN(C)CC3)c(C(F)(F)F)c2)cc1C#Cc1cnc2cccnn12,"enzyme activity, inhibitor",23.5 nM,remaining activity,70%
CC1CCCN1c1nccc(-c2cnn3ncccc23)n1 (stereo not shown),binding,1 µM,remaining binding,90%
O=C(NC[C@@H]1[C@H]2CN(C(=O)OCc3cc(C(F)(F)F)cc(C(F)(F)F)c3)C[C@@H]12)c1ccc2[nH]nnc2c1,"cell-free assay, competition with immobilised ligand",1 µM,remaining binding,100%
Cc1sc(C(=O)NC2COC2)cc1-n1cc(NC(=O)Nc2c(F)cccc2Cl)cn1,"enzyme activity, inhibitor",10 µM,remaining activity,90.5%
N#CC1(c2ccccn2)CCN(Cc2cc(C(=O)N3CCCC3)c(=O)n3ccccc23)CC1,"cell-free assay, competition with immobilised ligand",1 µM,remaining binding,100%
CNC(=O)c1cc(Oc2ccc(NC(=O)Nc3ccc(Cl)c(C(F)(F)F)c3)cc2)ccn1,cell-free assay,0.5 µM,remaining signal,94.2%
Cn1nc(C(F)(F)F)cc1-c1cnc(N2CCc3cc(S(=O)(=O)Nc4c(F)cc(Cl)cc4F)cc(N4CCCC4=O)c32)nc1,"cell-free assay, competition with immobilised ligand",1 µM,remaining binding,83%
Oc1cccc(-c2nc(N3CCOCC3)c3oc4ncccc4c3n2)c1,cell-free assay,0.5 µM,remaining signal,93.4%
CS(=O)(=O)c1cc(C2(NC(=O)c3cncc4c3cnn4-c3ccc(F)cc3)CC2)ccn1,"cell-free assay, competition with immobilised ligand",1 µM,remaining binding,100%
CC(C)(C)c1nc(-c2cccc(NS(=O)(=O)c3c(F)cccc3F)c2F)c(-c2ccnc(N)n2)s1,"enzyme activity, inhibitor, radiometric",1 µM,remaining activity,102%
CN1CCN(c2cnc3c(C4CCN(C(=O)c5ccc(OC(F)(F)F)cc5N)CC4)ncnc3c2)CC1,"cell-free assay, competition with immobilised ligand",1 µM,remaining binding,83%
CCN(CC)c1ccc(C2=NNC(=O)CC2C)cc1[N+](=O)[O-] (stereo not shown),"enzyme activity, inhibitor",10 µM,remaining activity,104%
CC(=O)C1=C(C)N(c2cccc(C(F)(F)F)c2)C(=O)N[C@@H]1c1ccc(C#N)nc1,"cell-free assay, competition with immobilised ligand",1 µM,remaining binding,77.4%
O=C(Nc1cnn(-c2csc(C(=O)NC3COC3)c2)c1)Nc1ccccc1Cl,"enzyme activity, inhibitor",5 µM,remaining activity,99.4%
